Test results taken from ChEMBL document CHEMBL1914459 (Bioorg Med Chem Lett, 2011).

Experiments:
[1] = Intrinsic clearance in rat hepatocytes assessed as per 1 x 10^6 cells
[2] = Lipophilicity, log D of the compound at pH 7.4; conditions: buffer
[3] = target: T1, Prostaglandin D2 receptor 2 (Homo sapiens, UniProt Q9Y5Y4); assay: Displacement of [3H]PGD2 from human CRTH2 receptor
T1 sequence (Q9Y5Y4 whole entry): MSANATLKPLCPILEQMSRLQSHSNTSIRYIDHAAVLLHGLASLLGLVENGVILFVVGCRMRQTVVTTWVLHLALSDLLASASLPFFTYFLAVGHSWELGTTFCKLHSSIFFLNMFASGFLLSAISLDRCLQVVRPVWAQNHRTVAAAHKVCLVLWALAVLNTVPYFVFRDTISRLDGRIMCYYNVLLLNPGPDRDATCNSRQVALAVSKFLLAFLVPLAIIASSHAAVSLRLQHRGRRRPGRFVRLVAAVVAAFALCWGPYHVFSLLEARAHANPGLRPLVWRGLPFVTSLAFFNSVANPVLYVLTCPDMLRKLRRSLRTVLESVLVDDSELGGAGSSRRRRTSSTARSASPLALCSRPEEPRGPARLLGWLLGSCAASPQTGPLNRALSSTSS
How it was run: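 Radioligand binding with ³H-PGD₂ as the labelled ligand; IC₅₀ reported as mean of n >2 measurements.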

[4] = Inhibition of human recombinant aldose reductase 2 after 15 mins by spectrophotometry analysis
[5] = target: Aldehyde reductase AKR1A1 (Homo sapiens); assay: Inhibition of human recombinant aldose reductase 1 after 15 mins by spectrophotometry analysis
Cytochrome P450 2C9 = Cytochrome P450 2C9 (Homo sapiens, UniProt P11712); assay: Inhibition of CYP2C9; format: ADME
[6] = Clearance in Sprague-Dawley rat at 1 mg/kg, iv; format: ADME, organism-based; design: dose 1 mg/kg, route intravenous; conditions: in vivo
[7] = Half life in Sprague-Dawley rat at 1 mg/kg, iv; format: ADME, organism-based; design: dose 1 mg/kg, route intravenous; conditions: in vivo
[8] = Oral bioavailability in Sprague-Dawley rat at 3 mg/kg; format: ADME, organism-based; conditions: in vivo
[9] = Volume of distribution at steady state in Sprague-Dawley rat at 1 mg/kg, iv; format: ADME, organism-based; design: dose 1 mg/kg, route intravenous; conditions: in vivo, read-out: Vdss
[10] = target: T1, Prostaglandin D2 receptor 2; assay: Antagonist activity at human CRTh2 receptor expressed in HEK cells assessed as inhibition of PGD2-induced calcium flux; format: functional, cell-based, HEK293
Homo sapiens = species: Homo sapiens; assay: Selectivity ratio of IC50 for human recombinant aldose reductase 1 to IC50 for human CRTh2 receptor
How it was run: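 Ratio of two IC50s from separate assays. […] ALR1 activity was followed at […] as NADPH oxidation, at 22 °C. All reagents except NADPH were preincubated 15 min before NADPH started the reaction. Initial linear rates were corrected for non-enzymatic NADPH oxidation, and % inhibition was taken against no-compound control.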

[11] = Oral bioavailability in Sprague-Dawley rat at 4 mg/kg; format: ADME, organism-based; conditions: in vivo

Sequence of Cytochrome P450 2C9 (P11712 whole entry): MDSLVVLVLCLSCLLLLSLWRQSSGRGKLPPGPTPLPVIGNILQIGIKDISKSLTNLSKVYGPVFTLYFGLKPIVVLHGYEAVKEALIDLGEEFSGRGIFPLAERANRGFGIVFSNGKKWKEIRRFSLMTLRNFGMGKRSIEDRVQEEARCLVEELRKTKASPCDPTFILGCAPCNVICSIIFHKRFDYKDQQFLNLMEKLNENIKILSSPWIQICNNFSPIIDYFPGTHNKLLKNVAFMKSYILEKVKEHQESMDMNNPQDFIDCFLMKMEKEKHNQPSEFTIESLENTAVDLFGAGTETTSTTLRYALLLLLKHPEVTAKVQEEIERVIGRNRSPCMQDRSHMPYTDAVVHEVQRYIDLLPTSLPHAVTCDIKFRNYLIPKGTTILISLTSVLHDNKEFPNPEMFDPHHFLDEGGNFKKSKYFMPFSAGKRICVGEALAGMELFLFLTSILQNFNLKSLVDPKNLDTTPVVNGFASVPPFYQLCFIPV

| SMILES | hepatocyte CLint [1] | logD [2] | IC50 [3] | IC50 [4] | other results |
| --- | --- | --- | --- | --- | --- |
| Cc1ccc2c(c1)c([S+]([O-])c1ccc(Cl)cc1)c(C)n2CC(=O)O (stereo not drawn) | < 5 µL/min/1e6 cells | 0.1 | 1 µM |  |  |
| CCN(C(C)=O)c1cccc2c1c(Sc1ccc(Cl)cc1)c(C)n2CC(=O)O |  | 1.6 |  |  |  |
| CC(=O)Nc1ccc2c(c1)c(Sc1ccc(Cl)cc1)c(C)n2CC(=O)O | 8 µL/min/1e6 cells | 0.2 | 0.056 µM |  |  |
| Cn1c(CC(=O)O)c(Sc2ccccc2)c2ccccc21 |  |  | 0.794 µM |  |  |
| Cc1c(Sc2ccc(Cl)cc2)c2ccc(S(C)(=O)=O)cc2n1CC(=O)O | < 3 µL/min/1e6 cells | 0.8 | 0.159 µM |  |  |
| Cc1c(Sc2ccc(Cl)cc2)c2cc(Cl)ccc2n1Cc1nnn[nH]1 |  |  | 1.47 µM |  |  |
| O=C(O)Cn1cc(Sc2ccc(Cl)cc2)c2cc(Cl)ccc21 |  |  | 0.089 µM |  |  |
| Cc1c(Sc2ccc(Cl)cc2)c2cc(S(C)(=O)=O)ccc2n1CC(=O)O |  | 0.5 | 0.071 µM |  |  |
| Cc1ccc2c(c1)c(S(=O)(=O)c1ccccc1Cl)c(C)n2CC(=O)O | 21 µL/min/1e6 cells |  | 0.178 µM |  |  |
| CCS(=O)(=O)Nc1cccc2c1c(Oc1ccc(Cl)cc1)c(C)n2CC(=O)O |  |  | 0.036 µM |  |  |
| Cc1ccc2c(c1)c(S(=O)(=O)c1cccc(Cl)c1)c(C)n2CC(=O)O |  |  | 0.079 µM |  |  |
| Cc1ccc2c(c1)c(S(=O)(=O)c1c(Cl)cccc1Cl)c(C)n2CC(=O)O |  |  | 0.126 µM |  |  |
| COc1cccc(S(=O)(=O)c2c(C)n(CC(=O)O)c3ccc(C)cc23)c1 | 14 µL/min/1e6 cells | -0.4 | 0.071 µM | 0.724 µM | IC50 [5]: 0.115 µM; Ratio IC50 (Homo sapiens): < 20 |
| Cc1c(Sc2ccc(Cl)cc2)c2cc(Cl)c(C#N)cc2n1CC(=O)O | 29 µL/min/1e6 cells |  | 0.178 µM |  |  |
| CNC(=O)c1cccc2c1c(Sc1ccc(Cl)cc1)c(C)n2CC(=O)O | < 3 µL/min/1e6 cells | -0.9 | 0.045 µM |  |  |
| Cc1c(Sc2ccc(Cl)cc2)c2cccc(Cl)c2n1CC(=O)O | 75 µL/min/1e6 cells | 2 | 0.06 µM | 11.2 µM |  |
| Cc1c(Sc2ccc(Cl)cc2)c2c(Cl)nccc2n1CC(=O)O |  | 0.9 | 0.032 µM |  |  |
| Cc1c(Sc2ccc(Cl)cc2)c2cc(Cl)ccc2n1C(C)C(=O)O (stereo not drawn) |  |  | 0.501 µM |  |  |
| Cc1ccc2c(n1)c(Sc1ccc(Cl)cc1)c(C)n2CC(=O)O |  | 0.4 | 0.056 µM |  |  |
| Cc1c(Sc2ccc(Cl)cc2)c2ccc(Cl)cc2n1CC(=O)O | 64 µL/min/1e6 cells | 2.5 | 0.042 µM | 2 µM |  |

Continued, in another order:

| hepatocyte CLint [1] | logD [2] | IC50 [3] | IC50 [4] | SMILES | other results |
| --- | --- | --- | --- | --- | --- |
|  | 2.3 | 0.011 µM |  | Cc1c(Oc2ccc(Cl)cc2)c2cc(C(F)(F)F)ccc2n1CC(=O)O |  |
| 31 µL/min/1e6 cells | 1.9 | 0.003 µM | 3.16 µM | Cc1ccc2c(c1)c(Sc1cccc(Cl)c1)c(C)n2CC(=O)O |  |
| 12 µL/min/1e6 cells | 0 | 0.0006 µM |  | Cc1c(Sc2ccc(Cl)cc2)c2c(-c3cnccn3)cccc2n1CC(=O)O |  |
| 6 µL/min/1e6 cells | 1.6 | 0.0061 µM | 4.73 µM | Cc1c(Sc2ccc(Cl)cc2)c2c(C#N)c(Cl)ccc2n1CC(=O)O | IC50 [5]: 2.24 µM |
| 7 µL/min/1e6 cells | -0.1 | 0.0014 µM | > 10 µM | Cc1ccc2c(c1)c(Sc1ccc(S(C)(=O)=O)cc1)c(C)n2CC(=O)O | IC50 (Cytochrome P450 2C9): 5.2 µM |
|  | 2.2 | 0.025 µM | 5.01 µM | Cc1c(Sc2ccc(Cl)cc2)c2c(Cl)cccc2n1CC(=O)O | IC50 [5]: 1.78 µM |
| 8 µL/min/1e6 cells | -1 | 0.0035 µM |  | Cc1c(Oc2ccc(Cl)cc2)c2c(NS(C)(=O)=O)cccc2n1CC(=O)O | clearance [6]: 1.2 L/h/kg; half-life [7]: 1.4 h; bioavailability [8]: > 46%; Vd [9]: 1.7 L/kg |
|  |  | 0.0035 µM |  | Cc1c(Sc2ccc(Cl)cc2)c2c(-c3nccs3)cccc2n1CC(=O)O |  |
| 25 µL/min/1e6 cells | 2.6 | 0.001 µM |  | Cc1c(Sc2ccc(Cl)cc2)c2c(-c3ccccc3)cccc2n1CC(=O)O |  |
|  | 3.7 | 0.0035 µM | 4.47 µM | Cc1c(Sc2ccc(Cl)cc2)c2cc(-c3ccccc3)ccc2n1CC(=O)O | IC50 [5]: 1.78 µM |
|  | 2.2 | 0.0013 µM | 3.55 µM | Cc1c(F)ccc2c1c(Sc1ccc(Cl)cc1)c(C)n2CC(=O)O | IC50 [5]: 2.24 µM |
|  | 0.6 | 0.011 µM |  | Cc1c(Sc2ccc(Cl)cc2)c2c(S(C)(=O)=O)cccc2n1CC(=O)O |  |
|  |  | 0.013 µM |  | Cc1c(Sc2ccc(Cl)cc2)c2cc(Cl)ccc2n1CC(=O)O | IC50 [10]: 0.035 µM |
| < 3 µL/min/1e6 cells | -0.2 | 0.0071 µM |  | Cc1c(S(=O)(=O)c2ccc(Cl)cc2)c2cc(F)ccc2n1CC(=O)O |  |
| 19 µL/min/1e6 cells | 1.8 | 0.0016 µM | > 7.94 µM | Cc1c(Sc2ccc(Cl)cc2)c2cc(F)ccc2n1CC(=O)O | IC50 [5]: 3.16 µM |
| 18 µL/min/1e6 cells |  | 0.015 µM |  | Cc1ccc2c(c1)c(Sc1ccc(Cl)cc1)c(C)n2CC(=O)O | IC50 (Cytochrome P450 2C9): 0.8 µM; IC50 [10]: 0.087 µM |
| 14 µL/min/1e6 cells |  | 0.004 µM |  | Cc1c(Oc2ccc(Cl)cc2)c2c(-c3ccccc3)cccc2n1CC(=O)O |  |
| 6 µL/min/1e6 cells | 0.2 | 0.0018 µM | > 5.31 µM | Cc1c(Sc2ccc(Cl)cc2)c2c(NS(C)(=O)=O)cccc2n1CC(=O)O | clearance [6]: 0.66 L/h/kg; half-life [7]: 1.7 h; IC50 (Cytochrome P450 2C9): 10 µM; Vd [9]: 1.1 L/kg; bioavailability [11]: 42% |
|  | -1.4 | 0.018 µM |  | CC(=O)Nc1cccc2c1c(Oc1ccc(Cl)cc1)c(C)n2CC(=O)O |  |
|  | -0.8 | 0.0079 µM | > 5.84 µM | Cc1c(S(=O)(=O)c2ccc(Cl)cc2)c2c(NS(C)(=O)=O)cccc2n1CC(=O)O | IC50 [5]: 0.063 µM |
|  | 0.1 | 0.026 µM | 6.31 µM | Cc1ccc2c(c1)c(S(=O)(=O)c1ccc(Cl)cc1)c(C)n2CC(=O)O |  |
| 24 µL/min/1e6 cells | 1 | 0.0071 µM | 0.251 µM | COc1ccc(Sc2c(C)n(CC(=O)O)c3ccc(C)cc23)cc1 | IC50 [5]: 0.282 µM |
|  | 0.3 | 0.0035 µM | > 10 µM | CCS(=O)(=O)c1ccc(Oc2c(C)n(CC(=O)O)c3ccc(C(F)(F)F)cc23)cc1 | IC50 [5]: 3.98 µM |
| 24 µL/min/1e6 cells | 1.7 | 0.0026 µM | 11.2 µM | Cc1ccc2c(c1)c(Sc1ccccc1Cl)c(C)n2CC(=O)O |  |
| < 3 µL/min/1e6 cells | 1.3 | 0.005 µM |  | Cc1c(Oc2ccc(Cl)cc2)c2cc(F)ccc2n1CC(=O)O |  |
